Tm and folding enthalpy data for 25 sequences are collected here from the array DNA melting data of Ke et al. (doi:10.1101/2024.01.08.574731).

The nature of series [1]: melting temperature; fluorescence melt of hairpins on a sequencing array, two-state fit, raised by 9.35 °C to match UV melts. Conditions: sodium 0.088 M. The method in brief:
(§1)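 With Cy3 and quencher oligos annealed, library hairpins on a sequenced MiSeq flow cell were imaged for Cy3 fluorescence in 50 mM Na-HEPES pH 8.0, 25 mM NaCl, in 2.5 °C steps up to 60 °C. Melting temperature and folding enthalpy were derived from bootstrapped two-state fits of signals normalised to pre-quench Cy3 and to control constructs. Four replicates were combined by inverse variance, with fitted temperatures raised by 9.35 °C to match UV melts.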

Series [2] in a line: folding enthalpy; higher = less favourable; fluorescence melt of hairpins on a sequencing array, two-state fit. Conditions: sodium 0.088 M. The method in brief: as §1

In the case of GTTTTTGGAAACAAAAAC (((((((....))))))), the Tm in series [1] came out at 51.5 °C. Also, the folding enthalpy in series [2] is -41.9 kcal/mol.
For GTTTTTGGAAACAAAGAC ((.((((....)))).)), in that order: 34 °C and -24.5 kcal/mol.
In the case of TAACGGAAACGTTA (((((....))))), the Tm in series [1] came out at 41.3 °C. Besides, the folding enthalpy in series [2] is -18.4 kcal/mol.
For TACAGGAAACTGTA (((((....))))) the same measures were 37.7 °C and -14.5 kcal/mol.
For TACCAGAAATGGTA (((((....))))) the same measures were 37.5 °C and -13.3 kcal/mol.
As for TACCGGAAACGGTA (((((....))))), the Tm in series [1] stood at 50.2 °C. Besides, in series [2], the folding enthalpy is -16 kcal/mol.
For TACGTGAAAACGTA (((((....))))) the same measures were 43.5 °C and -16.8 kcal/mol.
For TAGTGGAAACACTA (((((....))))), in that order: 40.9 °C and -14.9 kcal/mol.
In the case of TATCCGAAAGGATA (((((....))))), the Tm in series [1] stood at 56.5 °C. The folding enthalpy in series [2] was -16.6 kcal/mol.
TCTACGAAAGTAGA (((((....))))): the Tm in series [1] is 47.8 °C. In addition, in series [2], the folding enthalpy was -16.4 kcal/mol.
On to TCTGTGAAAACAGA (((((....))))), for which the Tm in series [1] turned out to be 42.4 °C. Moreover, the folding enthalpy in series [2] is -17.6 kcal/mol.
With TGAACGAAAGTTCA (((((....))))), in series [1], the Tm worked out at 53.3 °C. In addition, in series [2], the folding enthalpy was -20.6 kcal/mol.
For the sequence TGAAGGAAACTTCA (((((....))))), in series [1], the Tm was 31.8 °C. Further, the folding enthalpy in series [2] was -13.9 kcal/mol.
Consider TGAATGAAAATTCA (((((....))))), for which the Tm in series [1] stood at 30.4 °C. Further, the folding enthalpy in series [2] was -9.75 kcal/mol.
For TGACGGAAACGTCA (((((....))))) the same measures were 52.5 °C and -23.7 kcal/mol.
For TGAGAGAAATCTCA (((((....))))) the same measures were 28.2 °C and -9.57 kcal/mol.
In the case of TGAGGGAAACCTCA (((((....))))), the Tm in series [1] is 42.2 °C. Besides, the folding enthalpy in series [2] was -20.9 kcal/mol.
For TGATGGAAACATCA (((((....))))), in that order: 41.3 °C and -22 kcal/mol.
Regarding TGCCTGAAAAGGCA (((((....))))), in series [1], the Tm came out at 59.1 °C. For the same sequence, the folding enthalpy in series [2] was -17.5 kcal/mol.
For TGGTCGAAAGACCA (((((....))))) the same measures were 66.8 °C and -19.1 kcal/mol.
For TGGTGGAAACACCA (((((....))))), in that order: 52.4 °C and -22.2 kcal/mol.
With TGTCGGAAACGACA (((((....))))), the Tm in series [1] stood at 60 °C. The folding enthalpy in series [2] is -16.3 kcal/mol.
For TTCAGGAAACTGAA (((((....))))) the same measures were 35.7 °C and -13.5 kcal/mol.
Take TTGACGAAAGTCAA (((((....))))): in series [1], the Tm came to 54.1 °C. In addition, the folding enthalpy in series [2] was -21.4 kcal/mol.
In the case of TTTGTGAAAACAAA (((((....))))), the Tm in series [1] turned out to be 35.6 °C. Also, the folding enthalpy in series [2] is -12.6 kcal/mol.
